The results in this text go back to the EternaBench riboswitch data.

This data set has as its system MS2 coat protein. Briefly: apparent Kd, MS2 coat protein; higher = weaker binding; RNA-MaP array; FMN 200 µM where present. In short, it runs like this:
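Designs on Illumina sequencing-chip clusters, transcribed by stalled E. coli RNA polymerase, were exposed to SNAP-549-labelled MS2 coat protein in doubling steps from 0.7 or 1.5 nM up to 3 µM, without and then with constant ligand. The buffer held 100 mM Tris-HCl pH 7.5, 80 mM KCl, 4 mM MgCl2, BSA, DTT, yeast tRNA and Tween-20. Apparent Kd values are medians of filtered per-cluster binding-curve fits to green signal normalised to red-channel RNA signal and control-cluster median Fmax.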

Setting [1] is: designed as: ON switch for flavin mononucleotide, no ligand.
Setting [2] is: ligand present: flavin mononucleotide, designed as: ON switch for flavin mononucleotide.
The mark [3] stands for this setting: designed as: OFF switch for flavin mononucleotide, no ligand.
[4] abbreviates: ligand present: flavin mononucleotide, designed as: OFF switch for flavin mononucleotide.

As a reminder, the apparent Kd is the concentration giving half-maximal binding under the conditions of the assay. In the case of “UUGGUGUACGUAGGAUAUGUAGGAUAUUCCUACAUGAGGAUCACCCAUGUUUACAUGGAAGAAGGACAGAAGGACGUGCACCAU”, the “apparent Kd” value was found to be 1280 nM under setting [1] and 15.2 nM under setting [2].

As for “UUUAUGUCAGGAUAUACAUGAGGAUCACCCAUGUAUAUCUUAAAGUAUACAUGGAAAUGUAGAAGGGACGUCCU”, the “apparent Kd” value amounted to 15.1 nM under setting [3] and 17.1 nM under setting [4].

Take “UCGAGUCAUGAGAAGGGCUGAUGUUACAUGAGGAUCACCCAUGUCAUGGGCAGGAUAUCAUUGACACGGCUGUACCUUUCUUAC”: the “apparent Kd” value by setting is: under setting [1], 149 nM; under setting [2], 29.4 nM.

On to “AAUGUUGAUGUGAGGAUAUACAUAGUUUGACCGUAGUAGAAGGCACAUGAGGAUCACCCAUGUAGAUGUUUGGU”, for which the “apparent Kd” value runs as follows: under setting [3], 12 nM; under setting [4], 24.2 nM.

Take “UUGUACAUUCGAGGAUAUCGGAGAGAGAUCAUUCGAGAAGGCGAUUCAUGAUGUAUUAUCCUGGACAUGAGGAUCACCCAUGUA”: the “apparent Kd” value under setting [1] worked out at 111 nM and the “apparent Kd” value under setting [2] was 65.9 nM.

As to “GUAGCUACAUGAGGAUCACCCAUGUAGGAUAUCGCUAUUGUAAUCAUGAAACAUGAUUACAAUAGCGAGAAGGACGUUAGCUAC”, the “apparent Kd” value reads like this: under setting [3], 6.31 nM; under setting [4], 7.31 nM.

On to “UCUCUUGGGCAAGGAUAUCCUGCGCGGUUCCGGUUCGUGUCUGUCACAUGAGGAUCACCCAUGUGGGAGAAGGUGCCUGCGGUU”, for which the “apparent Kd” value runs as follows: under setting [3], 17.7 nM; under setting [4], 25.5 nM.

On to “GUGAGGUCAGGAUAUGCAUGGCGGGACUUGCGUCGUGGCGUGCAGAAGGGACAUGAGGAUCACCCAUGUGGAGU”, for which the “apparent Kd” value under setting [3] was 157 nM and the “apparent Kd” value under setting [4] is 238 nM.

With “UUCAUGUGAGGAUAUCAGUAGUAAAAAAAUAAAAUUACUACUGAGAAGGCACAUGAGGAUCACCCAUGUCCUUC”, the “apparent Kd” value runs as follows: under setting [3], 62.5 nM; under setting [4], 40.8 nM.

For “GCGUUAUUGUAGAAGGUACAUGAAUAUAUUUAAUACCUCAAGUAACAUGAGGAUCACCCAUGUAGUAAGGAUAUACAUAUACGC”, the “apparent Kd” value is 69.4 nM under setting [1] and 52.4 nM under setting [2].

Turning to “UGAUCGAAAGAUCAUAGAUUCUGCUAGGAUAUGCAGAAGUUUCAAUUUACAUGAGGAUCACCCAUGUAGAAGGAGUAGAGUCUA”, the “apparent Kd” value under setting [3] turned out to be 5.48 nM and the “apparent Kd” value under setting [4] is 5.98 nM.

For “AAGGUGUUAGGAUAUCGUAGUUUGAGGCAGACGGGAUUUUGCGAGAAGGAACAUGAGGAUCACCCAUGUAGGAU”, the “apparent Kd” value under setting [3] came out at 27.2 nM and the “apparent Kd” value under setting [4] was 30.4 nM.

As to “AUCAGCACGUGAGGAUAUGCGUCACUGCGUCAGCAGUGCGGUAAGAUCACAUGAGGAUCACCCAUGUAGAAGGCACGAGCUGAU”, the “apparent Kd” value reads like this: under setting [3], 21.4 nM; under setting [4], 49.8 nM.

With “CGCUGUCAUGCAGGAUAUGCAUUGGAUUACAAUGCAGAAGGGCGAUUACAUGAGGAUCACCCAUGUGUAGACGGUGAAGAAGAG”, the “apparent Kd” value by setting is: under setting [1], 137 nM; under setting [2], 13.1 nM.

On to “CUCUCACAGUCAGGAUAUGACGCGGAACAUGAGGAUCACCCAUGUGACGUCCCUCCAUGUACCCGUCAGAAGGGAUUAAUGGAC”, for which the “apparent Kd” value is, setting by setting: under setting [3], 720 nM; under setting [4], 480 nM.

With “UGGUACAUGGGAGGAUAUCCUCAAGAGACAUGAGGAUCACCCAUGUAUUAUAAGCCUAAUGGCAUGGAGAAGGCCCAUGUACCU”, the “apparent Kd” value runs as follows: under setting [1], 467 nM; under setting [2], 49 nM.

In the case of “AUACCACGAGGAUAUCGUCUAUAAUACAUGAGGAUCACCCAUGUUAUAUCUGUAAUGUUUCGAGAAGGCGUGUUUU”, the “apparent Kd” value under setting [3] was 17.5 nM and the “apparent Kd” value under setting [4] is 14.2 nM.

For the sequence “UUCAUGUGAGGAUAUGCGGCGUCAGGUGGGCCUGUCGCUGAGCAGAAGGCACAUGAGGAUCACCCAUGUGCUCC”, the “apparent Kd” value was determined as 31.7 nM under setting [3] and 62.5 nM under setting [4].

In the case of “AUAGUGCCCGAGAAGGACGUACCACAUGUUGAUCACCGAUAUAAGGAACGUAGGAUAUUGGACAUGAGGAUCACCCAUGUGGAU”, the “apparent Kd” value is, setting by setting: under setting [1], 87.5 nM; under setting [2], 162 nM.

For the sequence “CAGUGCUGUCGAGAGGAUAUGCGGUGAUGGACAUGAGGAUCACCCAUGUUAGCGACAGCAUCACGGCAGAAGGCUCUACCCACUG”, the “apparent Kd” value runs as follows: under setting [1], 29.4 nM; under setting [2], 17 nM.

“AGCUAGUCAGGAUAUGCAUACAUGUCAAAAGACGUGAAGGGACAUGAGGAUCACCCAUGUAGAAGGGACUAGCA”: the “apparent Kd” value reads like this: under setting [3], 40.4 nM; under setting [4], 67.9 nM.

With “GUCAGCUCGUGAGGAUAUACAACACUGCUUCGGCAGUGUAUUGAGAUCACAUGAGGAUCACCCAUGUAGAAGGCACGAGCUGAU”, the “apparent Kd” value amounted to 12.9 nM under setting [3] and 225 nM under setting [4].

Turning to “UGAAACUACGAGAAGGACAUGUGGUCCUUCAGUUACAUGAGGAUCACCCAUGUAGGAUAUCGUAGUUUCAGGAUCGUGAGAUCC”, the “apparent Kd” value turned out to be 32.8 nM under setting [3] and 11.7 nM under setting [4].

Consider “CAGGAUAGAGGAUAUACAUAGAUACAGAUUCAUGUAAUCCUACAUGAGGAUCACCCAUGUAGAAGGCUAUCCUG”, for which the “apparent Kd” value is, setting by setting: under setting [3], 14.9 nM; under setting [4], 64.9 nM.
